Values after ≈ are worked out from the molar mass of the structure shown. Bounds are passed on as bounds.

What is called MIC is the lowest concentration found to suppress growth.

Assay type in all cases: functional
Assay [1] deals with Staphylococcus aureus. The experiment in a line: Antibacterial activity against high-level methicillin-resistant Staphylococcus aureus SRM1816 harboring inactive lytH and inactive llm gene after 24 hrs by serial twofold dilution method. Particulars: SRM1816, 24 h. The method in brief: (§1)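 Agar dilution MIC: tryptic soy agar plates carried serial twofold dilutions of antibiotic. Overnight tryptic soy broth cultures were diluted to about 10⁶ CFU/ml, and 1 μl of each suspension was spotted onto the plates. Plates were incubated 24 h at 37°C, then MICs were scored.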

Assay [2] relates to Staphylococcus aureus. The experiment in a line: Antibacterial activity against high-level methicillin-resistant Staphylococcus aureus SRM563 harboring active lytH gene and inactive llm gene after 24 hrs by serial twofold dilution method. Particulars: SRM563, 24 h. The method in brief:
as §1

The subject of assay [3] is Staphylococcus aureus. The experiment in a line: Antibacterial activity against high-level methicillin-resistant Staphylococcus aureus SRM1825 harboring inactive lytH and inactive llm gene after 24 hrs by serial twofold dilution method. The note with it: SRM1825, 24 h. The method in brief: as §1
Assay [4] deals with Staphylococcus aureus. The experiment in a line: Antibacterial activity against high-level methicillin-resistant Staphylococcus aureus SRM1663 harboring inactive lytH gene and active llm gene after 24 hrs by serial twofold dilution method. Particulars: SRM1663, 24 h. The method in brief:
as §1

Assay [5] relates to Staphylococcus aureus. The experiment in a line: Antibacterial activity against high-level methicillin-resistant Staphylococcus aureus SR-17164 harboring inactive lytH gene and active llm gene after 24 hrs by serial twofold dilution method. Particulars: SR17164, 24 h. The method in brief: as §1
The test system of assay [6] is Staphylococcus aureus. The experiment in a line: Antibacterial activity against high-level methicillin-resistant Staphylococcus aureus SRM1832 harboring inactive lytH and inactive llm gene after 24 hrs by serial twofold dilution method. The note with it: SRM1832, 24 h. In a few lines:
as §1

The subject of assay [7] is Staphylococcus aureus. The experiment in a line: Antibacterial activity against high-level methicillin-resistant Staphylococcus aureus SRM1648 harboring inactive lytH gene and active llm gene after 24 hrs by serial twofold dilution method. The note with it: SRM1648, 24 h. The method in brief: as §1
In assay [8] the test system is Staphylococcus aureus. The experiment in a line: Antibacterial activity against high-level methicillin-resistant Staphylococcus aureus SRM551 harboring active lytH and llm gene after 24 hrs by serial twofold dilution method. The note with it: SRM551, 24 h. In a few lines: as §1
In assay [9] the test system is Staphylococcus aureus. The experiment in a line: Antibacterial activity against high-level methicillin-resistant Staphylococcus aureus SR-17164 harboring intact lytH gene after 24 hrs by serial twofold dilution method. The note with it: SR17164, 24 h. In a few lines: as §1
The test system of assay [10] is Staphylococcus aureus. The experiment in a line: Antibacterial activity against high-level methicillin-resistant Staphylococcus aureus SR-17164 harboring lytH::IS1182 gene after 24 hrs by serial twofold dilution method. Particulars: SR17164, 24 h. The method in brief: as §1
Assay [11] relates to Staphylococcus aureus. The experiment in a line: Antibacterial activity against high-level methicillin-resistant Staphylococcus aureus SRM1648 with deltarel-lytH region after 24 hrs by serial twofold dilution method. Particulars: SRM1648, 24 h. In a few lines:
as §1

Assay [12] deals with Staphylococcus aureus. The experiment in a line: Antibacterial activity against high-level methicillin-resistant Staphylococcus aureus SR-17164 with lytH gene inactivated by insertion sequence IS1182 measured after 24 hrs by serial twofold dilution method. Particulars: SR17164, 24 h. The method in brief: as §1
The subject of assay [13] is Staphylococcus aureus. The experiment in a line: Antibacterial activity against low-level methicillin-resistant Staphylococcus aureus SR-17238 after 24 hrs by serial twofold dilution method. Particulars: SR17238, 24 h. In a few lines:
as §1

The test system of assay [14] is Staphylococcus aureus. The experiment in a line: Antibacterial activity against methicillin-resistant Staphylococcus aureus SRM2148 containing pSR108 harboring deletion in rel-lytH region after 24 hrs by serial twofold dilution method. The note with it: SRM2148, 24 h.
The subject of assay [15] is Staphylococcus aureus. The experiment in a line: Antibacterial activity against methicillin-resistant Staphylococcus aureus SRM1665 containing pSR108 harboring deletion in rel-lytH region after 24 hrs by serial twofold dilution method. Particulars: SRM1665, 24 h.
Assay [16] relates to Staphylococcus aureus. The experiment in a line: Antibacterial activity against low-level methicillin-resistant Staphylococcus aureus SR-20118 after 24 hrs by serial twofold dilution method. The note with it: SR20118, 24 h. The method in brief:
as §1

Assay [17] has as its system Staphylococcus aureus. The experiment in a line: Antibacterial activity against low-level methicillin-resistant Staphylococcus aureus SR-20137 after 24 hrs by serial twofold dilution method. Particulars: SR20137, 24 h. The method in brief:
as §1

In assay [18] the test system is Staphylococcus aureus. The experiment in a line: Antibacterial activity against methicillin-resistant Staphylococcus aureus SRM2150 containing pSR108 harboring deletion in rel-lytH region after 24 hrs by serial twofold dilution method. The note with it: SRM2150, 24 h.
In assay [19] the test system is Staphylococcus aureus. The experiment in a line: Antibacterial activity against methicillin-resistant Staphylococcus aureus SRM2149 containing pSR108 harboring deletion in rel-lytH region after 24 hrs by serial twofold dilution method. Particulars: SRM2149, 24 h.
The subject of assay [20] is Staphylococcus aureus. The experiment in a line: Antibacterial activity against low-level methicillin-resistant Staphylococcus aureus SR-20280 after 24 hrs by serial twofold dilution method. The note with it: SR20280, 24 h. The method in brief: as §1
Assay [21] relates to Staphylococcus aureus. The experiment in a line: Antibacterial activity against methicillin-resistant Staphylococcus aureus SRM2151 containing pSR108 harboring deletion in rel-lytH region after 24 hrs by serial twofold dilution method. Particulars: SRM2151, 24 h.
Assay [22] concerns Staphylococcus aureus. The experiment in a line: Antibacterial activity against low-level methicillin-resistant Staphylococcus aureus SR-20202 after 24 hrs by serial twofold dilution method. The note with it: SR20202, 24 h. The method in brief: as §1
Assay [23] relates to Staphylococcus aureus. The experiment in a line: Antibacterial activity against methicillin-resistant Staphylococcus aureus SRM1664 containing pSR100 harboring deletion in rel-lytH region after 24 hrs by serial twofold dilution method. The note with it: SRM1664, 24 h.

For the compound `Cc1nnc(SCC2=C(C(=O)O)N3C(=O)[C@@H](NC(=O)Cn4cnnn4)[C@H]3SC2)s1` [CEFAZOLIN], the minimal inhibitory concentration (MIC) worked out at 100 µg/mL (≈ 220 µM) in assay [1]; 12.5 µg/mL (≈ 27.5 µM) in [2]; 200 µg/mL (≈ 440 µM) in assay [3]; 400 µg/mL (≈ 880 µM) in [4]; 400 µg/mL (≈ 880 µM) in assay [5]; 200 µg/mL (≈ 440 µM) in [6]. Further, the MIC amounted to 400 µg/mL (≈ 880 µM) in assay [7] and 200 µg/mL (≈ 440 µM) in [8].

For the compound `C[C@@H](O)[C@H]1C(=O)N2C(C(=O)O)=C(SCCNC=N)C[C@H]12` [IMIPENEM ANHYDROUS], the MIC was 25 µg/mL (≈ 83.5 µM) in [1]; 50 µg/mL (≈ 167 µM) in [9]; 100 µg/mL (≈ 334 µM) in [10]; 50 µg/mL (≈ 167 µM) in assay [11]; 0.39 µg/mL (≈ 1.3 µM) in assay [2]; 50 µg/mL (≈ 167 µM) in [3]. Moreover, the MIC is 100 µg/mL (≈ 334 µM) in assay [4]; 100 µg/mL (≈ 334 µM) in assay [5]; 50 µg/mL (≈ 167 µM) in [6]; 100 µg/mL (≈ 334 µM) in assay [7]; 100 µg/mL (≈ 334 µM) in assay [12]; 50 µg/mL (≈ 167 µM) in assay [8]. In [13], the MIC was no more than 0.1 µg/mL.

`COc1cccc(OC)c1C(=O)N[C@@H]1C(=O)N2[C@@H]1SC(C)(C)[C@@H]2C(=O)O` [METHICILLIN]: the MIC in [1] was 100 µg/mL (≈ 263 µM); in assay [9], 800 µg/mL (≈ 2100 µM); in assay [10] it was 1600 µg/mL (≈ 4210 µM); in [14], 12.5 µg/mL (≈ 32.9 µM); in assay [11], 1600 µg/mL (≈ 4210 µM); in assay [15], 25 µg/mL (≈ 65.7 µM). Also, the minimum inhibitory concentration (MIC) in [2] came out at 12.5 µg/mL (≈ 32.9 µM); in [16], 12.5 µg/mL (≈ 32.9 µM); in assay [3] it was 400 µg/mL (≈ 1050 µM); in [17], 12.5 µg/mL (≈ 32.9 µM); in assay [4] it was 1600 µg/mL (≈ 4210 µM); in assay [5] it was 1600 µg/mL (≈ 4210 µM). For the same compound, the MIC in assay [18] was 50 µg/mL (≈ 131 µM); in [19], 25 µg/mL (≈ 65.7 µM); in assay [6] it was 800 µg/mL (≈ 2100 µM); in assay [7], 1600 µg/mL (≈ 4210 µM); in [20], 6.3 µg/mL (≈ 16.6 µM); in assay [21], 6.3 µg/mL (≈ 16.6 µM). Also, the minimum inhibitory concentration (MIC) in assay [22] amounted to 25 µg/mL (≈ 65.7 µM); in assay [12] it was 1600 µg/mL (≈ 4210 µM); in assay [8], 800 µg/mL (≈ 2100 µM); in [23], 6.3 µg/mL (≈ 16.6 µM); in assay [13], 6.3 µg/mL (≈ 16.6 µM).
